Measured values pooled from the literature.
Compare with care: the assays were run in different laboratories.
Target: 3-phosphoinositide-dependent protein kinase 1 (PDPK1, Homo sapiens, UniProt O15530)
One construct used (O15530 1-556): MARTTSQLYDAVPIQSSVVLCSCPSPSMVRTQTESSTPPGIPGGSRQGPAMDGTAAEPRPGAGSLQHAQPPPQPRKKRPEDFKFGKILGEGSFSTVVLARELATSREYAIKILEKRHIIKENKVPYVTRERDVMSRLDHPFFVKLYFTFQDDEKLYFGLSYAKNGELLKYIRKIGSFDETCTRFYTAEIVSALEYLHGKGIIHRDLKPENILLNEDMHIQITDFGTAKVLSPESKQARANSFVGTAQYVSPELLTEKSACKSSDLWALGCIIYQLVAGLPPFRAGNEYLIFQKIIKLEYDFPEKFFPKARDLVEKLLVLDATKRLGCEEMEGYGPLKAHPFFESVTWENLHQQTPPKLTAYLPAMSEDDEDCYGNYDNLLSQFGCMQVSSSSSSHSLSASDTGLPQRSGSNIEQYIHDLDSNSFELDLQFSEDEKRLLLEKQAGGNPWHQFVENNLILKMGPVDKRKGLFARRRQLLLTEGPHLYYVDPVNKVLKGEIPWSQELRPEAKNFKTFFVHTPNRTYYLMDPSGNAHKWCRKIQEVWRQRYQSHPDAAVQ

`C=CC(=O)N1CCC(C(=O)NCC(=O)N2CCN(c3nc(-c4cnc(N)nc4C(F)F)nc(N4CCOCC4)n3)CC2)CC1` has a remaining binding of 93% (binding; competition with immobilised ligand; 1 µM).
With `Cc1ccc(NC(=O)c2ccc(CN3CCN(C)CC3)cc2)cc1Nc1nccc(-c2cccnc2)n1` the remaining binding was 100% (cell-free assay; competition with immobilised ligand; 10 µM).
For `CC1CCCN1c1nccc(-c2cnn3ncccc23)n1` (stereo not shown), the remaining binding was 89% (binding; 1 µM).
`CCN(CC)CCNC(=O)c1c(C)[nH]c(/C=C2\C(=O)Nc3ccc(F)cc32)c1C` has a remaining binding of 39% (cell-free assay; competition with immobilised ligand; 10 µM).
`CN(CCCC(F)(F)F)c1nccc(-c2cnn3ncccc23)n1` has a remaining binding of 100% (binding; 1 µM).
The remaining binding of `COc1ccc2c(c1)O[C@H](c1ccc(OC)c(OC)c1)C[C@@H]2NC(=O)C1(c2ccc3c(c2)OC(F)(F)O3)CC1` is reported as 100% (cell-free assay; competition with immobilised ligand; 1 µM).
The remaining binding of `Cc1nc(Nc2ncc(C(=O)Nc3c(C)cccc3Cl)s2)cc(N2CCN(CCO)CC2)n1` is reported as 100% (cell-free assay; competition with immobilised ligand; 0.1 µM).
For `C[C@@H]1CN(c2ccc3ncc(-c4ccc5[nH]nc(C6CC6)c5c4)n3n2)C[C@H](C)O1`, the remaining binding was 100% (binding; competition with immobilised ligand; 50 nM).
`O=C(NCC1CCOCC1)c1n[nH]cc1NC(=O)c1c(F)cccc1F` has a remaining binding of 100% (binding; competition with immobilised ligand; 1 µM).
`N#Cc1ccccc1CSc1nnc2c(n1)[nH]c1ccccc12` has a remaining binding of 91% (binding; competition with immobilised ligand; 10 µM).
`COc1ccnn2ncc(-c3ccnc(N(C)C)n3)c12` gave a remaining binding of 100% (binding; 1 µM).
`Cc1c(-c2ccccc2)oc2c(C(=O)OCCN3CCCCC3)cccc2c1=O` gave a remaining binding of 100% (cell-free assay; competition with immobilised ligand; 10 µM).
`CN(C)c1ncc(F)c(-c2cnn3ncccc23)n1` gave a remaining binding of 99% (binding; 1 µM).
`CC(C)(C)c1ccc(-c2nc(CBr)nn2-c2cccc(O)c2)cc1` gave a remaining binding of 89% (cell-free assay; competition with immobilised ligand; 10 µM).
`Cc1cnc(Nc2ccc(C(=O)N3CCC(N4CCCC4)CC3)cc2)nc1-c1cc2ccccc2s1` has a remaining binding of 72% (binding; competition with immobilised ligand; 1 µM).
For `CCN(CC)Cc1cc(Nc2ccnc3cc(Cl)ccc23)ccc1O`, the remaining binding was 100% (cell-free assay; competition with immobilised ligand; 0.1 µM).
For `O=C(Nc1cccnn1)N1CC(C/C=C/c2cncc(Oc3ccc(C(F)(F)F)cn3)n2)C1`, the remaining binding was 97% (cell-free assay; competition with immobilised ligand; 1 µM).
`N[C@@H]1CCN(c2nccc(-c3cnn4ncccc34)n2)C1` gave a remaining binding of 96% (binding; 1 µM).
`CS(=O)(=O)CCNCc1ccc(-c2ccc3ncnc(Nc4ccc(OCc5cccc(F)c5)c(Cl)c4)c3c2)o1` has a remaining binding of 100% (cell-free assay; competition with immobilised ligand; 0.1 µM).
`CN(c1nccc(-c2cnn3ncccc23)n1)C1CC1` gave a remaining binding of 100% (binding; 1 µM).
The remaining binding of `CCCCN(CCCC)C(=O)CN1C[C@@H](c2cc(OC)c3c(c2)OCO3)[C@H](C(=O)O)[C@H]1CC(C)(C)CCC` is reported as 77.3% (cell-free assay; competition with immobilised ligand; 1 µM).
For `Nc1ncc2c(n1)-c1c([nH]c3ccc(C#CC4CC4)cc13)CCCC2`, the remaining binding was 91% (binding; competition with immobilised ligand; 1 µM).
`O=C(Nc1cccnn1)N1CCC(=Cc2cccc(Oc3ccc(C(F)(F)F)cn3)c2)CC1` gave a remaining binding of 85% (cell-free assay; competition with immobilised ligand; 1 µM).
With `C[C@H]1CCN(c2nccc(-c3cnn4ncccc34)n2)C1` the remaining binding was 100% (binding; 1 µM).
`CNC(=O)Nc1ccc2c(c1)CC[C@@]21OC(=O)N(CC(=O)N(Cc2ccc(F)cc2)[C@@H](C)C(F)(F)F)C1=O` has a remaining binding of 88% (cell-free assay; competition with immobilised ligand; 1 µM).
For `CN1CC[C@H](c2c(O)cc(O)c3c(=O)cc(-c4ccccc4Cl)oc23)[C@H](O)C1`, the remaining binding was 100% (cell-free assay; competition with immobilised ligand; 10 µM).
`O=C(NCCCN1CCOCC1)c1ccc(Nc2nccc(-c3cc4ccccc4s3)n2)cc1` has a remaining binding of 99% (binding; competition with immobilised ligand; 1 µM).
For `NS(=O)(=O)c1cc(NC(=O)C2(c3ccccc3Cl)CC2)ccc1Oc1cccc(Cl)c1`, the remaining binding was 85% (cell-free assay; competition with immobilised ligand; 1 µM).
The remaining binding of `COc1cnc(Nc2cccc(S(N)(=O)=O)c2)nc1N1CCN(c2ccccc2)CC1` is reported as 100% (binding; competition with immobilised ligand; 1 µM).
The remaining binding of `COc1cc2ncnc(Nc3ccc(F)c(Cl)c3)c2cc1OCCCN1CCOCC1` is reported as 100% (cell-free assay; competition with immobilised ligand; 0.1 µM).
For `CN(C)C(=O)Cn1cc(-c2nc([C@@](C)(c3ccc(-c4cnc(N)nc4)cc3)C3CC3)no2)cn1`, the remaining binding was 99% (cell-free assay; competition with immobilised ligand; 1 µM).
With `c1cncc(-c2cccc(Nc3nccc(NC4CCCCC4)n3)c2)c1` the remaining binding was 100% (binding; competition with immobilised ligand; 10 µM).
For `Cc1nc(Cc2cccc(C(F)(F)F)c2)sc1-c1ccc(C(N)=O)nc1`, the remaining binding was 82% (cell-free assay; competition with immobilised ligand; 1 µM).
The remaining binding of `O=C(c1ccc(Nc2ncc(Cl)c(-c3cc4ccccc4s3)n2)cc1)N1CCC(N2CCCC2)CC1` is reported as 78% (binding; competition with immobilised ligand; 1 µM).
